Published values from different studies.
Nuclear receptor subfamily 4 group A member 2: Nuclear receptor subfamily 4 group A member 2 (Homo sapiens, UniProt P43354)
P2RY14: P2Y purinoceptor 14 (P2RY14, Homo sapiens, UniProt Q15391)
CDPK1: Calcium-dependent protein kinase 1 (CDPK1, Plasmodium falciparum, UniProt P62344)

| Compound | target | test | test system | conditions | quantity | result |
| --- | --- | --- | --- | --- | --- | --- |
| CCN1CCN(c2cc(N3CCN(CC)CC3)nc(NCCNc3ccnc4cc(Cl)ccc34)n2)CC1 | Nuclear receptor subfamily 4 group A member 2 | thermal stability, DSF | – | 100 µM | ΔTm | -0.12 °C |
| O=C(N[C@@H](Cc1c[nH]c2ccccc12)C(=O)O)c1ccco1 | P2RY14 | cAMP, antagonist | HEK293 | 0.1 µM | inhibition | 73.6% |
| Cc1cc(O)c(-c2ccc([C@@H](C)CN(C)C)cc2)c2c1[nH]c(=O)c1sccc12 | Mitogen-activated protein kinase kinase kinase 1 (MAP3K1, Homo sapiens, UniProt Q13233) | enzyme activity, inhibitor | – | 0.1 µM | inhibition | 4.39% |
| CN1C(C(=O)Nc2ccccn2)=C(O)c2sc(Cl)cc2S1(=O)=O | Nuclear receptor subfamily 4 group A member 2 | thermal stability, DSF | – | 100 µM | ΔTm | 0.18 °C |
| COC(=O)[C@H](Cc1c[nH]c2ccccc12)NC(=O)COc1ccc(C)cc1 | P2RY14 | cAMP, antagonist | HEK293 | 0.1 µM | inhibition | -20% |
| CCCCC(=O)Nc1ccc(-c2ccc3ncn(CCC)c(=O)c3c2)cn1 | CDPK1 | binding, competition with immobilised ligand | – | 0.5 µM | remaining binding | 100% |
| C1=C/COCc2cc(ccc2OCCN2CCCC2)Nc2nccc(n2)-c2cccc(c2)COC/1 | CDPK1 | binding | – | 0.1 µM | remaining binding | 36% |
| O=C(N[C@@H](Cc1c[nH]c2ccccc12)C(=O)O)c1cscn1 | P2RY14 | cAMP, antagonist | HEK293 | 0.1 µM | inhibition | 60.5% |
| COc1ccc2oc(-c3ccc4nc(N)oc4c3)c/c(=N\c3ccccc3NC(=O)CCN)c2c1 | TGF-beta receptor type-1 (TGFBR1, Homo sapiens, UniProt P36897) | binding | – | 1 µM | remaining binding | 111% |
